Legend:
[1] = molecular target: T1, Prostaglandin G/H synthase 2 (Homo sapiens) (UniProt P35354); settings: at 100 µM;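 also: recombinant enzyme assay, activity read out as PGE2 generation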
T1 sequence (whole entry): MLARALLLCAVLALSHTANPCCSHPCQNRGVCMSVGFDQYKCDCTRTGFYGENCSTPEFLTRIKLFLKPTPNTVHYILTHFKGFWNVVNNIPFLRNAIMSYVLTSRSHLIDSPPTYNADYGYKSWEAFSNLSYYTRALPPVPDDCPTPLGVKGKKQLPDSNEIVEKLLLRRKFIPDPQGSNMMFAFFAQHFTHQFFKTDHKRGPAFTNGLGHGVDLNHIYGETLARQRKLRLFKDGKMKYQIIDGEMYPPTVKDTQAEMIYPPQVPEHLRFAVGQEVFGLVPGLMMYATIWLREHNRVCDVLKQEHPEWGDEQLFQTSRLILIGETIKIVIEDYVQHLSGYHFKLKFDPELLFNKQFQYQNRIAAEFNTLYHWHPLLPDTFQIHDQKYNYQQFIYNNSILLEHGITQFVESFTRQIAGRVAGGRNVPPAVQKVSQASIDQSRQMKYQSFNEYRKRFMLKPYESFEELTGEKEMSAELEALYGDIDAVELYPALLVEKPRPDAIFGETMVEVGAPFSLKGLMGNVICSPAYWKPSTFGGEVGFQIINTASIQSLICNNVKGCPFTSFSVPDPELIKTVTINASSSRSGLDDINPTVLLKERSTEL

[2] = molecular target: Prostaglandin G/H synthase 1 (Homo sapiens) (UniProt P23219); settings: at 100 µM;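 also: recombinant human COX-1 enzyme, activity read out as PGE2 production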
Prostaglandin G/H synthase 1 (Homo sapiens), sequence (P23219 whole entry): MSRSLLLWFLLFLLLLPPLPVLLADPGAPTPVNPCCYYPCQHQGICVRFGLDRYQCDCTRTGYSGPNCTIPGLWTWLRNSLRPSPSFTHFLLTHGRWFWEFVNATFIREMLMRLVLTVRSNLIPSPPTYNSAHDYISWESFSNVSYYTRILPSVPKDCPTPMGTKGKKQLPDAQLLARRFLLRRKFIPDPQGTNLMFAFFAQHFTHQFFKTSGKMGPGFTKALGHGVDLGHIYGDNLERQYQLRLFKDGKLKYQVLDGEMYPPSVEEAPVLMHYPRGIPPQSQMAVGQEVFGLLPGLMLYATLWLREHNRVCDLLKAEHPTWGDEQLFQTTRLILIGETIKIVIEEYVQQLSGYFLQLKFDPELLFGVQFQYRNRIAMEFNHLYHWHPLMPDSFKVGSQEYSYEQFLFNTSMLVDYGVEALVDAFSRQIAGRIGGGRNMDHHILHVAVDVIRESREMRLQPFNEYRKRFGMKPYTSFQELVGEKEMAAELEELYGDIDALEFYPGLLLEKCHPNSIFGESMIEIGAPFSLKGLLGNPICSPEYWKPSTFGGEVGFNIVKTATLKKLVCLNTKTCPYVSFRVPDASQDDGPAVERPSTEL

CYP2C9 = CYP2C9 (Homo sapiens, UniProt P11712); test: Metabolic stability in presence of human recombinant CYP2C9 at 1 uM after 30 mins; type: ADME
CYP2C9, sequence (P11712 whole entry): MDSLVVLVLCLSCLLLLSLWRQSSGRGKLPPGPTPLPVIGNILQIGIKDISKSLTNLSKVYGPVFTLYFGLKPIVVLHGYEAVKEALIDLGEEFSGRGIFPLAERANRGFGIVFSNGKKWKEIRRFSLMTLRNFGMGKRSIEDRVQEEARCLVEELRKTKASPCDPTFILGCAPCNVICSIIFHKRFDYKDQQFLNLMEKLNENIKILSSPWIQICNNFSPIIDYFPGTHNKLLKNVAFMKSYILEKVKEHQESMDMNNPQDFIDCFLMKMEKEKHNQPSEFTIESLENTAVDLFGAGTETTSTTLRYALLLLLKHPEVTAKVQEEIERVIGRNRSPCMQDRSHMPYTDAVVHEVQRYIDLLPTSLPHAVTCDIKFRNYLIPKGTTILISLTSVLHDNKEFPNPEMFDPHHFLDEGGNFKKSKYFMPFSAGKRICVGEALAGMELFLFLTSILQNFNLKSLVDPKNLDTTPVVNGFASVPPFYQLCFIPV
Procedure, shortened: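 Recombinant human CYP2C9 (Bactosomes), 5 pmol per reaction, in […] buffer pH 7.4 with 1 mM NADPH. Compound 1 µM, added in acetonitrile (2.5% final). 10 min preincubation at 37 °C, reaction started with NADPH, sampled at 0 and 30 min, stopped with ice-cold acetonitrile. Parent remaining quantified by LC/MS/MS as % metabolized. Run in duplicate.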

`Cc1ccc(-c2cc(C(F)(F)F)nn2-c2ccc([S+](C)[O-])cc2)cc1` (stereo unspecified) gave an inhibition [1] of 99%, an inhibition [2] of 82% and a metabolized at 0.5 h, 1 µM (CYP2C9) of 48%.

For `Cc1ccc(-c2cc(C(F)(F)F)nn2-c2ccc(C(=O)O)cc2)cc1`, the inhibition [1] was 26%, the inhibition [2] was 67% and the metabolized at 0.5 h, 1 µM (CYP2C9) was 29%.

With `NS(=O)(=O)c1ccc(-n2nc(C(F)(F)F)cc2-c2ccc(C(F)(F)F)cc2)cc1` the metabolized at 0.5 h, 1 µM (CYP2C9) was 0%.

`Cc1ccc(-c2cc(C(F)(F)F)nn2-c2ccc(S(C)(=O)=O)cc2)cc1` showed an inhibition [1] of 92%, an inhibition [2] of 99% and a metabolized at 0.5 h, 1 µM (CYP2C9) of 81%.

`Cc1ccc(-c2cc(C(F)(F)F)nn2-c2ccc(CC(=O)O)cc2)cc1` was tested, and the inhibition [1] was 95%, the inhibition [2] was 88% and the metabolized at 0.5 h, 1 µM (CYP2C9) was 10%.

`Cc1ccc(-c2cc(C(F)(F)F)nn2-c2ccc(S(N)(=O)=O)cc2)cc1` [CELECOXIB] gave a metabolized at 0.5 h, 1 µM (CYP2C9) of 94%.

`CCOC(=O)c1ccc(-n2nc(C(F)(F)F)cc2-c2ccc(C(F)(F)F)cc2)cc1` showed an inhibition [1] of 96%, an inhibition [2] of 55% and a metabolized at 0.5 h, 1 µM (CYP2C9) of 2%.

Work on `CSc1ccc(-n2nc(C(F)(F)F)cc2-c2ccc(C)cc2)cc1` yielded an inhibition [1] of 99%, an inhibition [2] of 95% and a metabolized at 0.5 h, 1 µM (CYP2C9) of 87%.

In the case of `Cc1ccc(-c2cc(-c3ccccc3)nn2-c2ccc(S(N)(=O)=O)cc2)cc1`, the inhibition [1] is reported as 92%, the inhibition [2] is reported as 100% and the metabolized at 0.5 h, 1 µM (CYP2C9) is reported as 49%.

`O=C(O)c1ccc(-n2nc(C(F)(F)F)cc2-c2ccc(C(F)(F)F)cc2)cc1` showed an inhibition [1] of 6%, an inhibition [2] of 28% and a metabolized at 0.5 h, 1 µM (CYP2C9) of 29%.

Work on `O=C(O)Cc1ccc(-n2nc(C(F)(F)F)cc2-c2ccc(C(F)(F)F)cc2)cc1` yielded an inhibition [1] of 93%, an inhibition [2] of 96% and a metabolized at 0.5 h, 1 µM (CYP2C9) of 4%.

Compound `Cc1ccc(-c2cc(C(F)(F)F)nn2-c2ccc(C)cc2)cc1` has a metabolized at 0.5 h, 1 µM (CYP2C9) of 30%.

For `Cc1ccc(-c2cc(C(=O)O)nn2-c2ccc(S(N)(=O)=O)cc2)cc1`, the inhibition [1] was 43%, the inhibition [2] was 66% and the metabolized at 0.5 h, 1 µM (CYP2C9) was 61%.

Work on `CCOC(=O)c1ccc(-n2nc(C(F)(F)F)cc2-c2ccc(C)cc2)cc1` yielded an inhibition [1] of 87%, an inhibition [2] of 55% and a metabolized at 0.5 h, 1 µM (CYP2C9) of 88%.
